Data reported in ChEMBL document CHEMBL2029264, “Indole-based fibrates as potential hypolipidemic and antiobesity agents” (J Med Chem, 2012).

What was measured:
Assay type in all cases: functional
Rattus norvegicus [1] = test: Antihyperlipidemic activity in Triton WR-1339-induced hyperlipidemic rat assessed as decrease in plasma phospholipid level at 100 mg/kg, po relative to control; parameters: scale not given: the % may be the effect or the level left
Summary of the method: (§1)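 Triton WR-1339 given to rats to induce hyperlipidemia; oral dosing. Plasma TC, PL, TG in mg/dL; PHLA as […]/h/mL plasma. Mean ± SD of six rats; Triton group compared with control, Triton plus dosed group compared with Triton group.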

Rattus norvegicus [2] = test: Antihyperlipidemic activity in Triton WR-1339-induced hyperlipidemic rat assessed as decrease in plasma total cholesterol level at 100 mg/kg, po relative to control; parameters: scale not given: the % may be the effect or the level left; summary of the method: as §1
Rattus norvegicus [3] = test: Antihyperlipidemic activity in Triton WR-1339-induced hyperlipidemic rat assessed as decrease in plasma triglyceride level at 100 mg/kg, po relative to control; parameters: scale not given: the % may be the effect or the level left; summary of the method: as §1
Rattus norvegicus [4] = test: Antihyperlipidemic activity in HFD-induced hyperlipidemic Charles Foster rat assessed as decrease in plasma LDL-phospholipid level at 100 mg/kg, po administered for 4 weeks relative to control; parameters: scale not given: the % may be the effect or the level left
Summary of the method: (§2)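 After 4 weeks high-fat feeding plus 4 weeks daily dosing, overnight fast, retro-orbital blood into EDTA tubes. Serum split into VLDL, LDL and HDL by polyanionic precipitation; each fraction assayed for TC, PL, TG and apoprotein (mg/dL plasma). Pooled data from 6 rats/group, mean ± SD, dosed groups compared with high-fat group.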

Rattus norvegicus [5] = test: Antihyperlipidemic activity in HFD-induced hyperlipidemic Charles Foster rat assessed as decrease in plasma LDL-triglyceride level at 100 mg/kg, po administered for 4 weeks relative to control; parameters: scale not given: the % may be the effect or the level left; summary of the method: as §2
Rattus norvegicus [6] = test: Antihyperlipidemic activity in HFD-induced hyperlipidemic Charles Foster rat assessed as increase in plasma HDL-apoprotein level at 100 mg/kg, po administered for 4 weeks relative to control; summary of the method: as §2
Rattus norvegicus [7] = test: Antihyperlipidemic activity in HFD-induced hyperlipidemic Charles Foster rat assessed as increase in plasma HDL-total cholesterol level at 100 mg/kg, po administered for 4 weeks relative to control; summary of the method: as §2
Rattus norvegicus [8] = test: Antihyperlipidemic activity in HFD-induced hyperlipidemic Charles Foster rat assessed as increase in [I125]-LDL catabolism in plasma membrane of liver at 100 mg/kg/day, po administered for 4 weeks
Summary of the method: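 Rats on 8 weeks total of high-fat diet, dosed daily for the last 4 weeks, then sacrificed. Human serum LDL radiolabeled with I125; specific binding to liver plasma membrane preparation measured as receptor-mediated LDL catabolism. Mean ± SD, n = 6.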

Rattus norvegicus [9] = test: Antihyperlipidemic activity in HFD-induced hyperlipidemic Charles Foster rat assessed as decrease in plasma LDL-apoprotein level at 100 mg/kg, po administered for 4 weeks relative to control; parameters: scale not given: the % may be the effect or the level left; summary of the method: as §2
Rattus norvegicus [10] = test: Antihyperlipidemic activity in HFD-induced hyperlipidemic Charles Foster rat assessed as decrease in plasma VLDL-total cholesterol level at 100 mg/kg, po administered for 4 weeks relative to control; parameters: scale not given: the % may be the effect or the level left; summary of the method: as §2
Rattus norvegicus [11] = test: Antihyperlipidemic activity in HFD-induced hyperlipidemic Charles Foster rat assessed as reactivation of LPL activity at 100 mg/kg, po administered for 4 weeks relative to control
Summary of the method: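 Male Charles Foster rats fed high-fat diet 4 weeks, then diet plus daily dosing 4 weeks. Liver homogenized (10% w/v) in cold 100 mM phosphate buffer pH 7.2; total lipolytic LPL activity read as nmol free fatty acid formed/h/mg protein; pooled data from 6 rats/group, mean ± SD.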

Rattus norvegicus [12] = test: Antihyperlipidemic activity in HFD-induced hyperlipidemic Charles Foster rat assessed as increase in cholic acid excretion in feces at 100 mg/kg/day, po administered for 4 weeks measured after 30 days relative to control
Summary of the method: (§3)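 Rats fed high-fat diet 4 weeks, then diet plus daily dosing 4 weeks. Cholic and deoxycholic acid excreted in feces measured; dosed groups compared with high-fat group, control compared with high-fat group.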

Rattus norvegicus [13] = test: Antihyperlipidemic activity in HFD-induced hyperlipidemic Charles Foster rat assessed as decrease in liver phospholipid level at 100 mg/kg, po administered for 4 weeks relative to control; parameters: scale not given: the % may be the effect or the level left
Summary of the method: (§4)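 Adult male Charles Foster rats (200−225 g), high-fat diet 4 weeks, then diet plus daily dosing 4 more weeks; overnight fast, sacrifice, liver washed in cold 0.15 M KCl and held at 4 °C. Lipids extracted from liver homogenate in CHCl3/CH3OH (2:1 v/v), TC, PL and TG read in mg/g; pooled data from 6 rats/group, mean ± SD.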

Rattus norvegicus [14] = test: Antihyperlipidemic activity in HFD-induced hyperlipidemic Charles Foster rat assessed as increase in serum LCAT enzyme level at 100 mg/kg, po administered for 4 weeks relative to control
Summary of the method: (§5)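 Male Charles Foster rats (200−225 g): high-fat diet 4 weeks, then diet plus daily dosing 4 weeks. Overnight fast, retro-orbital blood in EDTA (3 mg/mL blood), centrifuged to serum. TC, PL, TG in mg/dL; LCAT as nmol cholesterol released/h/L plasma. Mean ± SD; dosed groups compared with high-fat group, P by significance levels.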

Rattus norvegicus [15] = test: Antihyperlipidemic activity in HFD-induced hyperlipidemic Charles Foster rat assessed as increase in plasma HDL-triglyceride level at 100 mg/kg, po administered for 4 weeks relative to control; summary of the method: as §2
Rattus norvegicus [16] = test: Antihyperlipidemic activity in HFD-induced hyperlipidemic Charles Foster rat assessed as decrease in plasma VLDL-triglyceride level at 100 mg/kg, po administered for 4 weeks relative to control; parameters: scale not given: the % may be the effect or the level left; summary of the method: as §2
Rattus norvegicus [17] = test: Antihyperlipidemic activity in HFD-induced hyperlipidemic Charles Foster rat assessed as increase in plasma HDL-phospholipid level at 100 mg/kg, po administered for 4 weeks relative to control; summary of the method: as §2
Rattus norvegicus [18] = test: Antihyperlipidemic activity in HFD-induced hyperlipidemic Charles Foster rat assessed as decrease in plasma LDL-total cholesterol level at 100 mg/kg, po administered for 4 weeks relative to control; parameters: scale not given: the % may be the effect or the level left; summary of the method: as §2
Rattus norvegicus [19] = test: Antihyperlipidemic activity in HFD-induced hyperlipidemic Charles Foster rat assessed as decrease in plasma VLDL-phospholipid level at 100 mg/kg, po administered for 4 weeks relative to control; parameters: scale not given: the % may be the effect or the level left; summary of the method: as §2
Rattus norvegicus [20] = test: Antihyperlipidemic activity in HFD-induced hyperlipidemic Charles Foster rat assessed as decrease in liver total cholesterol level at 100 mg/kg, po administered for 4 weeks relative to control; parameters: scale not given: the % may be the effect or the level left; summary of the method: as §4
Rattus norvegicus [21] = test: Antihyperlipidemic activity in HFD-induced hyperlipidemic Charles Foster rat assessed as increase in deoxycholic acid excretion in feces at 100 mg/kg/day, po administered for 4 weeks measured after 30 days relative to control; summary of the method: as §3
Rattus norvegicus [22] = test: Antihyperlipidemic activity in HFD-induced hyperlipidemic Charles Foster rat assessed as decrease in serum total cholesterol level at 100 mg/kg, po administered for 4 weeks relative to control; parameters: scale not given: the % may be the effect or the level left; summary of the method: as §5
Rattus norvegicus [23] = test: Antihyperlipidemic activity in HFD-induced hyperlipidemic Charles Foster rat assessed as decrease in serum triglyceride level at 100 mg/kg, po administered for 4 weeks relative to control; parameters: scale not given: the % may be the effect or the level left; summary of the method: as §5
Rattus norvegicus [24] = test: Antihyperlipidemic activity in HFD-induced hyperlipidemic Charles Foster rat assessed as decrease in serum phospholipid level at 100 mg/kg, po administered for 4 weeks relative to control; parameters: scale not given: the % may be the effect or the level left; summary of the method: as §5
Rattus norvegicus [25] = test: Antihyperlipidemic activity in HFD-induced hyperlipidemic Charles Foster rat assessed as decrease in plasma VLDL-apoprotein level at 100 mg/kg, po administered for 4 weeks relative to control; parameters: scale not given: the % may be the effect or the level left; summary of the method: as §2
Rattus norvegicus [26] = test: Antihyperlipidemic activity in HFD-induced hyperlipidemic Charles Foster rat assessed as decrease in liver triglyceride level at 100 mg/kg, po administered for 4 weeks relative to control; parameters: scale not given: the % may be the effect or the level left; summary of the method: as §4
Rattus norvegicus [27] = test: Antihyperlipidemic activity in Triton WR-1339-induced hyperlipidemic rat assessed as increase in PHLA enzyme level at 100 mg/kg, po; summary of the method: as §1
Rattus norvegicus [28] = test: Antihyperlipidemic activity in Triton WR-1339-induced hyperlipidemic rat assessed as increase in LCAT enzyme level at 100 mg/kg, po; summary of the method: as §1

With CCOC(=O)C(C)(C)Oc1ccc(C(c2c[nH]c3ccccc23)c2c[nH]c3ccccc23)cc1 the Activity (Rattus norvegicus [1]) was 9%, the Activity (Rattus norvegicus [2]) was 9% and the Activity (Rattus norvegicus [3]) was 6%.

In the case of CC(C)OC(=O)C(C)(C)Oc1ccc(C(=O)c2ccc(Cl)cc2)cc1 [FENOFIBRATE], the Activity (Rattus norvegicus [4]) is reported as 28%, the Activity (Rattus norvegicus [5]) is reported as 27% and the Activity (Rattus norvegicus [6]) is reported as 17%. It also gave an Activity (Rattus norvegicus [7]) of 16%, an Activity (Rattus norvegicus [8]) of 30% and an Activity (Rattus norvegicus [9]) of 28%. For the same compound, the Activity (Rattus norvegicus [10]) was 28%, the Activity (Rattus norvegicus [11]) was 26% and the Activity (Rattus norvegicus [12]) was 31%. For the same compound, the Activity (Rattus norvegicus [13]) was 33%, the Activity (Rattus norvegicus [14]) was 34% and the Activity (Rattus norvegicus [15]) was 16%. For the same compound, the Activity (Rattus norvegicus [16]) was 30%, the Activity (Rattus norvegicus [17]) was 15% and the Activity (Rattus norvegicus [18]) was 28%. For the same compound, the Activity (Rattus norvegicus [19]) was 24%, the Activity (Rattus norvegicus [20]) was 37% and the Activity (Rattus norvegicus [21]) was 33%. It also gave an Activity (Rattus norvegicus [22]) of 36%, an Activity (Rattus norvegicus [23]) of 33% and an Activity (Rattus norvegicus [24]) of 34%. It also gave an Activity (Rattus norvegicus [25]) of 35% and an Activity (Rattus norvegicus [26]) of 34%.

CCOC(=O)COc1ccc(C(c2cn(C)c3ccccc23)c2cn(C)c3ccccc23)cc1 showed an Activity (Rattus norvegicus [1]) of 12%, an Activity (Rattus norvegicus [2]) of 10% and an Activity (Rattus norvegicus [3]) of 9%.

CCOC(=O)C(C)(C)Oc1ccc(C(c2cn(CC)c3ccccc23)c2cn(CC)c3ccccc23)cc1 was tested, and the Activity (Rattus norvegicus [1]) was 9%, the Activity (Rattus norvegicus [2]) was 11% and the Activity (Rattus norvegicus [3]) was 9%.

In the case of CCOC(=O)C(C)Oc1ccc(C(c2cn(C)c3ccccc23)c2cn(C)c3ccccc23)cc1 (stereo not drawn), the Activity (Rattus norvegicus [1]) is reported as 6%, the Activity (Rattus norvegicus [2]) is reported as 10% and the Activity (Rattus norvegicus [3]) is reported as 8%.

Work on Cc1ccc(C)c(OCCCC(C)(C)C(=O)O)c1 [GEMFIBROZIL] yielded an Activity (Rattus norvegicus [1]) of 35%, an Activity (Rattus norvegicus [2]) of 33% and a percent increase (Rattus norvegicus [27]) of 27%. For the same compound, the Activity (Rattus norvegicus [28]) was 27 nmol/h/mL and the Activity (Rattus norvegicus [3]) was 35%.

Work on CCOC(=O)C(C)Oc1ccc(C(c2c(C)[nH]c3ccccc23)c2c(C)[nH]c3ccccc23)cc1 (stereo not drawn) yielded an Activity (Rattus norvegicus [1]) of 5%, an Activity (Rattus norvegicus [2]) of 9% and an Activity (Rattus norvegicus [3]) of 8%.

With CCOC(=O)CCCOc1ccc(C(c2c[nH]c3ccccc23)c2c[nH]c3ccccc23)cc1 the Activity (Rattus norvegicus [1]) was 15%, the Activity (Rattus norvegicus [2]) was 12% and the Activity (Rattus norvegicus [3]) was 12%.

CCOC(=O)COc1ccc(C(c2cn(CC)c3ccccc23)c2cn(CC)c3ccccc23)cc1 gave an Activity (Rattus norvegicus [1]) of 6%, an Activity (Rattus norvegicus [2]) of 12% and an Activity (Rattus norvegicus [3]) of 10%.

CCOC(=O)C(C)Oc1ccc(C(c2c(C)n(C)c3ccccc23)c2c(C)n(C)c3ccccc23)cc1 (stereo not drawn) gave an Activity (Rattus norvegicus [1]) of 10%, an Activity (Rattus norvegicus [2]) of 10% and an Activity (Rattus norvegicus [3]) of 6%.

CCOC(=O)COc1ccc(C(c2c[nH]c3ccccc23)c2c[nH]c3ccccc23)cc1 was tested, and the Activity (Rattus norvegicus [1]) was 25%, the Activity (Rattus norvegicus [2]) was 12% and the Activity (Rattus norvegicus [3]) was 10%.

Compound CCOC(=O)C(C)(C)Oc1ccc(C(c2cn(C)c3ccccc23)c2cn(C)c3ccccc23)cc1 has an Activity (Rattus norvegicus [1]) of 9%, an Activity (Rattus norvegicus [2]) of 10% and an Activity (Rattus norvegicus [3]) of 5%.
